“And” between values parts separate entries of the source, which are not always exact repeats. Equal entries are not always repeated.
Experiments:
Canis familiaris [1] = test: Heart rate was determined by intraduodenal administration of two dosages of 30 mg/kg of compound in anesthetized dogs. Value was reported for experiment 1; type: functional, Canis lupus familiaris
Method in brief: (§1)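 Anesthetized dogs; compound given intraduodenally, generally as two doses, the second a cumulative (high) dose. LV functional refractory period and conduction time measured 15, 30 and 45 min after dosing; heart rate and blood pressure measured during nonpacing intervals. Values are % change from control, given per individual animal. Active if FRP or CT prolonged by ≥12%.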

Canis familiaris [2] = test: Heart rate was determined by intraduodenal administration of two dosages of 30 mg/kg of compound in anesthetized dogs. Value was reported for experiment 2; type: functional, Canis lupus familiaris; method in brief: as §1
Canis familiaris [3] = test: Conduction time was determined by intraduodenal administration of 30 mg/kg (high dose) of compound in anesthetized dogs. Value was reported for experiment 1; type: functional, Canis lupus familiaris; method in brief: as §1
Canis familiaris [4] = test: Conduction time was determined by intraduodenal administration of 30 mg/kg (high dose) of compound in anesthetized dogs. Value was reported for experiment 2; type: functional, Canis lupus familiaris; method in brief: as §1
Canis familiaris [5] = test: Conduction time was determined by intraduodenal administration of 10 mg/kg (low dose) of compound in anesthetized dogs. Value was reported for experiment 1; type: functional, Canis lupus familiaris; method in brief: as §1
Canis familiaris [6] = test: Conduction time was determined by intraduodenal administration of 10 mg/kg (low dose) of compound in anesthetized dogs. Value was reported for experiment 2; type: functional, Canis lupus familiaris; method in brief: as §1
Canis familiaris [7] = test: Heart rate was determined by intraduodenal administration of two dosages of 10 mg/kg of compound in anesthetized dogs. Value was reported for experiment 1; type: functional, Canis lupus familiaris; method in brief: as §1
Canis familiaris [8] = test: Heart rate was determined by intraduodenal administration of two dosages of 10 mg/kg of compound in anesthetized dogs. Value was reported for experiment 2; type: functional, Canis lupus familiaris; method in brief: as §1
Canis familiaris [9] = test: Left ventricular refractory period was determined by intraduodenal administration of 10 mg/kg (low dose) of compound in anesthetized dogs. Value was reported for experiment 1; type: functional, Canis lupus familiaris, Cardiac ventricle; settings: 10 mg/kg
Method in brief: (§2)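 Anesthetized dogs received two intraduodenal doses, the second cumulative (low dose/high dose). Left ventricular FRP and CT were measured 15, 30 and 45 min after dosing. Heart rate and mean blood pressure were taken during nonpacing intervals. Values are percent change from control. The vehicle was 5% dextrose in water/tragacanth. Activity was defined as ≥12% prolongation of FRP or CT.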

Canis familiaris [10] = test: Left ventricular refractory period was determined by intravenous administration of two dosages (high/low) of 3 mg/kg of compound in anesthetized dogs. Value was reported for experiment 1; type: functional, Canis lupus familiaris, Cardiac ventricle
Canis familiaris [11] = test: Left ventricular refractory period was determined by intravenous administration of two dosages (high/low) of 3 mg/kg of compound in anesthetized dogs. Value was reported for experiment 2; type: functional, Canis lupus familiaris, Cardiac ventricle
Canis familiaris [12] = test: Left ventricular refractory period was determined by intraduodenal administration of 30 mg/kg (high dose) of compound in anesthetized dogs. Value was reported for experiment 1; type: functional, Canis lupus familiaris, Cardiac ventricle; method in brief: as §2
Canis familiaris [13] = test: Left ventricular refractory period was determined by intraduodenal administration of 30 mg/kg (high dose) of compound in anesthetized dogs. Value was reported for experiment 2; type: functional, Canis lupus familiaris, Cardiac ventricle; method in brief: as §2
Canis familiaris [14] = test: Mean arterial blood pressure was determined by intraduodenal administration of two dosages of 30 mg/kg of compound in anesthetized dogs. Value was reported for experiment 1; type: functional, Canis lupus familiaris; method in brief: as §2
Canis familiaris [15] = test: Mean arterial blood pressure was determined by intraduodenal administration of two dosages of 30 mg/kg of compound in anesthetized dogs. Value was reported for experiment 2; type: functional, Canis lupus familiaris; method in brief: as §2
Canis familiaris [16] = test: Mean arterial blood pressure was determined by intraduodenal administration of two dosages of 10 mg/kg of compound in anesthetized dogs. Value was reported for experiment 1; type: functional, Canis lupus familiaris; method in brief: as §2
Canis familiaris [17] = test: Mean arterial blood pressure was determined by intraduodenal administration of two dosages of 10 mg/kg of compound in anesthetized dogs. Value was reported for experiment 2; type: functional, Canis lupus familiaris; method in brief: as §2
Canis familiaris [18] = species on record: Canis familiaris; test: In vitro electrophysiological evaluation in canine cardiac ventricular muscle reported as maximum % change for conduction time(CT) at 0.1-10 uM concentration range; concentration at which it occurred is 0.1 uM.; type: functional, Canis lupus familiaris, Muscle tissue
Method in brief: (§3)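 Canine right ventricle and papillary muscle strips in oxygenated Tyrode's solution, fitted with stimulating and recording electrodes. The extra-stimulus conduction-interval method was adapted for in vitro use. FRP and CT were read from a conduction-interval curve before and after various compound concentrations, and expressed as percent change from control. Compounds were taken from 10 mM deionized-water stock into Tyrode's. Each strip was used once as its own control.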

Canis familiaris [19] = species on record: Canis familiaris; test: In vitro electrophysiological evaluation in canine cardiac ventricular muscle reported as % change for the functional refractory period (FRP) at 10 uM at concentration range of 0.1-10 uM; set-up: species or system Canis lupus familiaris, Muscle tissue; method in brief: as §3
Canis familiaris [20] = species on record: Canis familiaris; test: In vitro electrophysiological evaluation in canine cardiac ventricular muscle reported as maximum % change for functional refractory period (FRP) at 0.1-10 uM concentration range; concentration at which it occurred is 10 uM.; set-up: species or system Canis lupus familiaris, Muscle tissue; method in brief: as §3
Canis familiaris [21] = species on record: Canis familiaris; test: In vitro electrophysiological evaluation in canine cardiac Purkinje fibres reported as percent change Vmax at 10 uM at concentration range of 0.1-100 uM; Minimal (<10% decrease or increase in Vmax).; type: functional, organism-based; settings: Canis lupus familiaris, Purkinje fiber
Method in brief: (§4)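 Canine cardiac Purkinje fibres, intracellular microelectrode recording, paced at a basic cycle length of 1 s. APD95 and Vmax read simultaneously. Compound: 10 mM stock in deionized water, diluted into Tyrode's solution, tested over the stated concentration range. Each fibre used once as its own control. Result is % change from control, given at 10 µM or as the maximum with its concentration. M = <10% decrease or an increase in Vmax.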

Canis familiaris [22] = species on record: Canis familiaris; test: In vitro electrophysiological evaluation in canine cardiac Purkinje fibres reported as percent change Vmax at 10 uM at concentration range of 0.1-10 uM; Minimal (<10% decrease or increase in Vmax).; type: functional; settings: Canis lupus familiaris, Purkinje fiber; method in brief: as §4
Canis familiaris [23] = species on record: Canis familiaris; test: In vitro electrophysiological evaluation in canine cardiac Purkinje fibres reported as percent change Vmax at 10 uM at concentration range of 1-100 uM; type: functional; settings: Canis lupus familiaris, Purkinje fiber; method in brief: as §4
Canis familiaris [24] = species on record: Canis familiaris; test: (§5) In vitro electrophysiological evaluation in canine cardiac occurred is 100 uM.; type: functional; settings: Canis lupus familiaris; Heart
Canis familiaris [25] = species on record: Canis familiaris; test: as §5; type: functional; settings: Canis lupus familiaris; Heart; remark: listed apart in the source
Canis familiaris [26] = species on record: Canis familiaris; test: In vitro electrophysiological evaluation in canine cardiac Purkinje fibres reported as percent change Vmax at 10 uM at concentration range of 0.1-100 uM; type: functional; settings: Canis lupus familiaris, Purkinje fiber; method in brief: as §4
Canis familiaris [27] = species on record: Canis familiaris; test: In vitro electrophysiological evaluation in canine cardiac ventricular muscle reported as % change for conduction time(CT) at 0.1-10 uM concentration range; Minimal (<10% decrease or increase inCT).; type: functional, Canis lupus familiaris, Muscle tissue
Canis familiaris [28] = species on record: Canis familiaris; test: as §5; type: functional, organism-based; settings: Canis lupus familiaris; Heart
Canis familiaris [29] = species on record: Canis familiaris; test: as §5; type: functional; settings: Canis lupus familiaris; Heart; remark: listed apart in the source
Canis familiaris [30] = species on record: Canis familiaris; test: In vitro electrophysiological evaluation in canine cardiac Purkinje fibres reported as maximum percent change Vmax concentration range of 0.1-10 uM; Minimal (<10% decrease or increase in Vmax).; type: functional; settings: Canis lupus familiaris; Purkinje fiber; method in brief: as §4
Canis familiaris [31] = species on record: Canis familiaris; test: (§6) In vitro electrophysiological activity in canine cardiac occurred is 10 uM.; type: functional, Canis lupus familiaris, Heart
Canis familiaris [32] = species on record: Canis familiaris; test: (§7) In vitro electrophysiological activity in canine cardiac occurred is 1 uM.; type: functional, Canis lupus familiaris, Heart
Canis familiaris [33] = species on record: Canis familiaris; test: as §6; type: functional, Canis lupus familiaris, Heart; remark: listed apart in the source
Canis familiaris [34] = species on record: Canis familiaris; test: as §7; type: functional, Canis lupus familiaris, Heart; remark: listed apart in the source
Canis familiaris [35] = species on record: Canis familiaris; test: In vitro electrophysiological evaluation in canine cardiac Purkinje fibres reported as % change for action potential duration at 10 uM at 1-100 uM concentration range; type: functional, Canis lupus familiaris, Purkinje fiber; method in brief: as §4
Canis familiaris [36] = species on record: Canis familiaris; test: In vitro electrophysiological evaluation in canine cardiac Purkinje fibres reported as % change for action potential duration at a concentration of 10 uM; type: functional, Canis lupus familiaris, Purkinje fiber; method in brief: as §4
Canis familiaris [37] = species on record: Canis familiaris; test: In vitro electrophysiological activity in canine cardiac occurred is 100 uM.; type: functional, Canis lupus familiaris, Heart
Canis familiaris [38] = species on record: Canis familiaris; test: as §7; type: functional, Canis lupus familiaris, Heart; remark: listed apart in the source

SMILES: OC1C2CCN(CC2)C1CCCc1ccc(Cl)cc1 (stereo not drawn)
- HR (Canis familiaris [1]): -14%
- HR (Canis familiaris [2]): -9%
- CT (Canis familiaris [3]): 7%
- CT (Canis familiaris [4]): 8%
- CT (Canis familiaris [5]): 5%
- CT (Canis familiaris [6]): 4%
- HR (Canis familiaris [7]): -6%
- HR (Canis familiaris [8]): -7%
- LV FRP (Canis familiaris [9]): 4% and 7%
- FRP (Canis familiaris [10]): 12%
- FRP (Canis familiaris [11]): 8%
- LV FRP (Canis familiaris [12]): 3%
- LV FRP (Canis familiaris [13]): 9%
- Mean blood pressure (Canis familiaris [14]): 14%
- Mean blood pressure (Canis familiaris [15]): -3%
- Mean blood pressure (Canis familiaris [16]): 14%
- Mean blood pressure (Canis familiaris [17]): 0%
- CT (Canis familiaris [18]): 11%
- FRP (Canis familiaris [19]): 21%
- FRP (Canis familiaris [20]): 21%
- Vmax (Canis familiaris [21]): < 10%
- Vmax (Canis familiaris [22]): < 10%
- Vmax (Canis familiaris [23]): -13%
- Vmax (Canis familiaris [24]): 100%
- Vmax (Canis familiaris [25]): 100%
- Vmax (Canis familiaris [26]): -24% and -20%
- CT (Canis familiaris [27]): <10%
- Vmax (Canis familiaris [28]): -48%
- Vmax (Canis familiaris [29]): 100%
- Vmax (Canis familiaris [30]): < 10%
- APD95 (Canis familiaris [31]): 14% and 40%
- APD95 (Canis familiaris [32]): 25% and 15%
- APD95 (Canis familiaris [33]): 13%
- APD95 (Canis familiaris [34]): 30%
- APD95 (Canis familiaris [35]): 13%
- APD95 (Canis familiaris [36]): 12%
- APD95 (Canis familiaris [37]): -24% and -7%
- APD95 (Canis familiaris [38]): 41%

Source: ChEMBL document CHEMBL1123566, “Synthesis and cardiac electrophysiological activity of 2- and 3-[(substituted phenyl)alkyl]quinuclidines. Structure-activity relationships” (1987)
